High-throughput results from PubChem.
MEKK2 mut-MEK5: signal of MEK5 binding to mutant human MEKK2 PB1 domain; hit rate 0.35% among 290,000; percent response, % at 10 µM; AID 1530; bead flow cytometry, Alexa488-MEK5 binding to MEKK2 mutant; in the data active = percent response above about 24%, passing the limit was not always enough
MEKK3 PB1 HTS: modulators (inhibitors or enhancers) of MEK5 binding to human MEKK3 PB1 domain. bead-based flow cytometry, Alexa488-MEK5 binding to MEKK3; actives lie on both sides; 0 = blocked by unlabeled MEK5, 100 = vehicle. hit rate 1.4% among 290,000. binding response (% of control), % at 10 µM. AID 1529;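 active = binding response more than 3 SD above or below the average of its plate-row segment, actives on both sides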;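 note: Alexa488 bead fluorescence after subtracting the streptavidin-only scavenger bead signal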
WT yeast gro inh: growth inhibition of WT yeast, mitochondrial fusion screen; mitochondrial fusion phenotypic screen, WT strain; inhibition, % at 10 µM; hit rate 2.1% among 190,000; in the data active = inhibition above about 58%; tested in S. cerevisiae
ABCG2 inh: inhibitors of human ABCG2 transporter, ABCB1 counter-screen; IgMXP3 cells, JC-1 efflux, flow cytometry; inhibition, % at 6.6 µM; hit rate 0.1% among 190,000;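 active = inhibition above 80%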;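 note: 0% = DMSO and 100% = nicardipine control wells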
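Assay system – ABCG2 IgMXP3 and barcoded ABCB1 CCRF-Adr cell mix · Input – 3 million cells/mL in well · Reagent – JC-1 fluorescent substrate · Compound – single test compound dose, 6.6 µM final · Timing – 10 min exposure at 25 °C with rotation, no wash · Detection – flow cytometry of retained JC-1 fluorescence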
MEKK2wt PB1 HTS: raises or lowers MEK5 binding to wildtype human MEKK2 PB1 domain; bead flow cytometry, Alexa488-MEK5 binding to MEKK2 WT; actives lie on both sides; binding response (% of control), % at 10 µM; hit rate 1.1% among 290,000; in the data active = binding response below about 67% or above about 130%
ABCB1 inh: blocks JC-1 efflux by human ABCB1 transporter | P08183 | CCRF-Adr cells, flow cytometry | inhibition, % at 6.6 µM | hit rate 0.067% among 190,000 | AID 1326; in the data active = inhibition above about 40%;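 note: 0% = vehicle and 100% = reference inhibitor; higher value means more JC-1 retained so stronger ABCB1 efflux block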
MEKK2wt confirm: raises or lowers MEK5 binding to wildtype human MEKK2, retest | shares compounds with MEKK3 PB1 HTS | bead flow cytometry, Alexa488-MEK5 binding to MEKK2 WT; actives lie on both sides | binding response (% of control), % at 10 µM | hit rate 2.4% among 5,900 | AID 1892; in the data active = binding response below about 16% or above about 210%; inactive = in between
MEKK2mut-MEK5: signal of MEK5 binding to mutant human MEKK2, retest | percent response, % at 10 µM | hit rate 2% among 5,900 | shares compounds with MEKK3 PB1 HTS | bead flow cytometry, Alexa488-MEK5 binding to MEKK2 mutant; in the data active = percent response mostly above about 71%, no sharp cut-off; inactive = mostly below about 38%;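 note: higher means compound restores mutant binding toward wildtype level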
MEKK3-MEK5 inh: confirmation of inhibitors of MEK5 binding to human MEKK3. binding response (% of control), % at 10 µM. shares compounds with MEKK3 PB1 HTS. bead flow cytometry, Alexa488-MEK5 binding to MEKK3; stronger effect = lower value. hit rate 1.8% among 5,900;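 active = binding response below 72% of control, or above a set upper limit, though filed actives all read lower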;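 note: 100% = DMSO only wells and 0% = binding blocked by excess unlabeled MEK5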
Active calls of the source: *; . = no result given; [ ] = remark or other dose. Hits are enriched below; roughly 3.5% of the tested compounds scored in any of these assays.

SMILES	MEKK2 mut-MEK5	MEKK3 PB1 HTS	WT yeast gro inh	ABCG2 inh	MEKK2wt PB1 HTS	ABCB1 inh	MEKK2wt confirm	MEKK2mut-MEK5	MEKK3-MEK5 inh
CC1(c2ccc(OC(F)F)cc2)NC(=O)N(CC(=O)Nc2ccc(S(N)(=O)=O)cc2)C1=O (stereo not drawn)	-17.0	46.0*[inhibitor]	-9.7	-4.2	49.0	-1.6	95.0	-5.0	97.0
COc1ccc(C(C(=O)NC(C)(C)C)N(C(=O)CCC(=O)Nc2cc(C)on2)c2ccccc2F)cc1 (stereo not drawn)	-2.0	102.0	.	.	96.0	.	.	.	.
COc1ccc(/C=N/NC(=O)CCn2nc(C)cc2C)cc1O	6.0	100.0	.	.	103.0	.	.	.	.
O=C(Cc1cc(=O)[nH]c(=O)[nH]1)N1CCC(Cc2ccccc2)CC1	8.0	104.0	8.5	-2.4	102.0	-2.3	.	.	.
COc1ccc(NC(=O)N2CCCC2C(=O)NCc2ccc(C)cc2)cc1 (stereo not drawn)	62.0*	73.0*[inhibitor]	-4.3	2.2	114.0	0.2	101.0	0.0	104.0
COC(=O)CSc1n[nH]c(-c2cccnc2)n1	3.0	104.0	2.9	1.7	102.0	0.1	.	.	.
COc1ccc(/C=N/NC(=O)CCn2nc(C)cc2C)cc1	30.0	133.0*	.	.	112.0	.	96.0	-3.0	98.0
[N-]=[N+]=CC(=O)C(c1ccccc1)(c1ccccc1)c1ccccc1	-7.0	99.0	.	.	96.0	.	.	.	.
COc1ccc(/C=C/C(=O)OCC(=O)Nc2ccc(Cl)c(S(=O)(=O)N(C)C)c2)cc1OC	-4.0	84.0	4.0	12.7	85.0	1.2	.	.	.
Cc1nc2ccccc2c2oc(C(=O)N3CCC(N4CCCCC4)CC3)cc12	26.0*	112.0	8.2	0.7	138.0*	1.0	144.0	42.0	97.0
O=C(COc1ccccc1[N+](=O)[O-])N/N=C/c1ccc(O)cc1	0.0	136.0*	-2.3	32.5	102.0	1.0	103.0	1.0	105.0
Cc1ccc(NC(=O)CS(=O)CC(=O)N(CC(=O)NC(C)(C)C)c2cccc(C)c2C)cc1 (stereo not drawn)	-6.0	102.0	.	.	94.0	.	.	.	.
COc1ccc2oc(C(=O)OCC(=O)N(CCC#N)c3ccccc3)c(C)c2c1	5.0	99.0	.	.	104.0	.	.	.	.
Cc1cc2nc(SCCOC(=O)Nc3ccccc3)nc(C)c2cc1C	3.0	106.0	11.7	6.8	107.0	1.3	.	.	.
O=C1c2cccnc2C(Nc2ccc(Cl)cc2)N1Cc1cccs1 (stereo not drawn)	-16.0	75.0*[inhibitor]	5.1	2.5	54.0*[inhibitor]	1.0	108.0	7.0	104.0
CC(=O)c1c(C)[nH]c(C(=O)NCCc2c[nH]c3ccccc23)c1C	5.0	103.0	.	.	100.0	.	.	.	.
COc1ccccc1NC(=O)C(=O)NNS(=O)(=O)c1ccc2ccccc2c1	31.0	131.0*	.	.	118.0	.	103.0	5.0	101.0
CC1(C)N([O-])C2=C(c3ccccc3C2=O)[N+](=O)C1(C)C	5.0	101.0	13.3	1.9	100.0	0.4	.	.	.
COc1ccc(OCC(=O)Nc2ccccc2OC(F)F)cc1	19.0	122.0*	9.1	7.4	123.0	0.7	99.0	-2.0	97.0
Cc1ccc(NC(=O)COC(=O)C2(c3ccc(Cl)cc3)CCCC2)cc1	1.0	153.0*	9.0	17.0	121.0	1.7	103.0	3.0	103.0
Cc1ccc(-n2nnnc2SCC(=O)NC2CCCc3ccccc32)cc1 (stereo not drawn)	-1.0	140.0*	23.4	3.7	101.0	1.1	103.0	1.0	104.0
Cc1ccc2[nH]c(=O)c(COC(=O)C3CCCCC3)cc2c1	21.0	129.0*	.	.	119.0	.	97.0	-18.0	96.0
O=C(Nc1ccccn1)c1cc2cc([N+](=O)[O-])ccc2s1	79.0*	106.0	1.5	10.7	103.0	0.8	105.0	8.0	106.0
S=c1[nH]c2ccc3ccccc3c2[nH]1	-2.0	97.0	56.9	0.8	93.0	0.5	.	.	.
Cc1c(N(C)S(=O)(=O)c2cc(C(=O)N3CCCC3)ccc2Cl)c(=O)n(-c2ccccc2)n1C	6.0	101.0	.	.	100.0	.	.	.	.
SMILES	MEKK2 mut-MEK5	MEKK3 PB1 HTS	WT yeast gro inh	ABCG2 inh	MEKK2wt PB1 HTS	ABCB1 inh	MEKK2wt confirm	MEKK2mut-MEK5	MEKK3-MEK5 inh
CCOc1cnn(-c2cc(Oc3ccc(C)cc3)ncn2)c(=O)c1Cl	8.0	104.0	4.6	14.6	105.0	0.2	.	.	.
CCCCCCCCCCCCCCCC[n+]1ccc(/C=N/O)cc1	45.0	127.0	97.8*	2.4	150.0*	1.2	257.0*	181.0*	112.0
Cc1ccc(N(C(=O)Cn2nnc3ccccc32)C(C(=O)NCc2ccccc2)c2ccccn2)cc1 (stereo not drawn)	1.0	128.0*	-1.0	1.5	107.0	1.1	103.0	6.0	104.0
Cc1cc(C)cc(NC(=S)NCc2cccnc2)c1	0.0	142.0*	-9.2	5.5	109.0	0.8	101.0	0.0	99.0
CCCCN1C(=O)/C(=C/C=C2\N(C)c3ccccc3C2(C)C)SC1=S	156.0*	67.0	34.8	36.1	130.0	31.8	36.0	-58.0*[inhibitor]	41.0*
Clc1ccc(OCCCN2CCCC2)cc1Cl	1.0	131.0*	4.2	-1.2	107.0	-0.4	115.0	5.0	104.0
CCO[C@@H]1OC(C(=O)O)=C[C@H](c2csc3ccccc23)[C@H]1CCCO	8.0	85.0	-2.1	1.4	109.0	0.4	.	.	.
O=C(/C=C/c1c(F)cccc1Cl)NCCCN1CCOCC1	-2.0	101.0	.	.	102.0	.	.	.	.
